SMILES strings stand for the structures.

The first assay deals with T1, Protein farnesyltransferase (Homo sapiens, UniProt P49354+P49356). In words: Inhibitory activity against farnesyltransferase (FPT) (20 ug/mL). The assay is classed as protein-complex assay. The method in brief:
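Primary scintillation proximity assay (SPA) following the kit protocol, with a biotinylated substrate peptide bearing the K-Ras carboxy-terminal sequence.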
The compound `Fc1ccc2c(c1)[C@@H](OCc1c(Cl)cccc1Cl)[C@@H](Cn1ccnc1)S2` returned an inhibition of 90%.
Same read-out and setting: as for `Clc1cccc2c1S[C@H](Cn1ccnc1)[C@@H]2OCc1ccsc1Cl`, the figure is 92%; as for `OCc1nccn1C[C@H]1Sc2cc(Cl)ccc2[C@H]1OCc1ccsc1Cl`, 30%.
The same measure, in the same setting: the value for `[O-][S+]1c2cc(Cl)ccc2[C@@H](OCc2ccsc2Cl)[C@H]1Cn1ccnc1` (some centres undefined) was 79%; that for `O=S1(=O)c2cc(Cl)ccc2C(OCc2ccc(Cl)cc2Cl)C1Cn1ccnc1` (centres undefined) was 60%; that for `O[C@@H]1c2cc(F)ccc2S[C@@H]1Cn1ccnc1` was 23%.
`Clc1ccc2c(c1)S[C@H](Cn1ccnc1)[C@@H]2OCc1cc(Cl)sc1Cl` had an inhibition of 89%.
Still for that read-out and setting: the value for `O[C@@H]1c2cccc(Cl)c2S[C@@H]1Cn1ccnc1` was 44%.
`O[C@@H]1c2ccc(F)cc2S[C@@H]1Cn1ccnc1` showed an inhibition of 38%.
Same read-out and setting: the value for `Clc1ccc2c(c1)S[C@H](CN1CCOCC1)[C@@H]2OCc1ccsc1Cl` was 2%; that for `O[C@@H]1c2cc(Br)ccc2S[C@@H]1Cn1ccnc1` was 44%; that for `OC1c2ccc(Cl)cc2SC1Cn1ccnc1` (centres undefined) was 58%.
On the same count and under the same terms, the value for `O[C@@H]1c2ccc(C(F)(F)F)cc2S[C@@H]1Cn1ccnc1` was 42%.

The target of another assay is T1, Protein farnesyltransferase. The assay can be described thus: Inhibitory activity against recombinant human farnesyltransferase. In kind it is protein-complex assay.
For `O=C(Nc1ccncc1)C1CCN(C2c3ccc(Cl)cc3CCc3cccnc32)CC1` (centres undefined), the IC50 came to 9.2 µM.
As to `Fc1ccc2c(c1)[C@@H](OCc1c(Cl)cccc1Cl)[C@@H](Cn1ccnc1)S2`, the IC50 is 2.7 µM.
On to `Clc1cccc2c1S[C@H](Cn1ccnc1)[C@@H]2OCc1ccsc1Cl`, for which the IC50 is 6 µM.
On to `NC1CCC(C(=O)N2CCC(=C3c4ccc(Cl)cc4CCc4cccnc43)CC2)CC1` (centres undefined), for which the IC50 stood at 5 µM.
With `O=C(Cc1cccnc1)N1CCN(C(c2ccc(Cl)cc2)c2ccccn2)CC1` (centres undefined), the IC50 was 38.3 µM.
With `[O-][S+]1c2cc(Cl)ccc2[C@@H](OCc2ccsc2Cl)[C@H]1Cn1ccnc1` (some centres undefined), the IC50 is 20.8 µM.
As to `O=S1(=O)c2cc(Cl)ccc2C(OCc2ccc(Cl)cc2Cl)C1Cn1ccnc1` (centres undefined), the IC50 is 45.9 µM.
On the same count and under the same terms, the value for `[O-][n+]1ccc(CN2CCC(=C3c4ccccc4CCc4cccnc43)CC2)cc1` was 1830 µM.
For the compound `OC1c2cc(Cl)ccc2SC1Cn1ccnc1` (centres undefined), the IC50 is above 75 µM.
In the case of `O[C@H]1c2cc3c(cc2S[C@H]1Cn1ccnc1)CCCC3`, the IC50 is above 70 µM.
As to `COC(=O)[C@@H](Cc1ccccc1)NC(=O)[C@@H](Cc1c[nH]c2ccccc12)NC(=O)[C@H](Cc1ccccc1)CP(=O)(O)O`, the IC50 was found to be 0.7 µM.
Regarding `O=C(Cc1ccccc1)N1CCC(=C2c3ccc(Cl)cc3CCc3cccnc32)CC1`, the IC50 stood at 0.8 µM.
Still for that read-out and setting: the value for `CC(C)C(CP(=O)(O)C(Cc1ccccc1)NC(=O)OCc1ccccc1)C(=O)N[C@H](Cc1c[nH]c2ccccc12)C(=O)N[C@H](C)C(=O)O` (some centres undefined) was 1 µM.
For the compound `O=C(Cc1ccccc1)N1CCN(C2c3ccc(Cl)cc3CCc3cccnc32)CC1` (centres undefined), the IC50 came out at 2.7 µM.
`CN1CCC(C2c3ccccc3CCc3cccnc32)CC1` (centres undefined): the IC50 came out at 724 µM.
Regarding `O=C(Cc1cccnc1)N1CCC(=C2c3ccc(Cl)cc3CCc3cccnc32)CC1`, the IC50 was 0.6 µM.
Take `CC(C)(C)CC(=O)N1CCC(=C2c3ccc(Cl)cc3CCc3cccnc32)CC1`: the IC50 came to 9.8 µM.
As to `O=C(Cc1ccccn1)N1CCC(=C2c3ccc(Cl)cc3CCc3cccnc32)CC1`, the IC50 was determined as 2 µM.
Consider `O=C(Nc1ccncc1)N1CCC(=C2c3ccc(Cl)cc3CCc3cccnc32)CC1`, for which the IC50 worked out at 0.87 µM.
Regarding `O=C(Cc1ccncc1)N1CCC(=C2c3ccccc3CSc3ccccc32)CC1`, the IC50 was determined as 2.3 µM.
In the case of `O=C(O)c1ccc(C(=O)N2CCC(=C3c4ccc(Cl)cc4CCc4cccnc43)CC2)cc1`, the IC50 worked out at 5.3 µM.
In the case of `C=C1CC2C3C=C(Cl)C4=CC(=O)C(Br)CC4(C)C3CCC2(C)[C@@]1(O)C(C)=O` (some centres undefined), the IC50 was 1.8 µM.
`O=C(Cc1ccncc1)N1CCC(=C2c3ccc(Cl)cc3CCc3ccc[n+]([O-])c32)CC1`: the IC50 is 2.1 µM.
On to `O=C(Cc1ccncc1)N1CCC(=C2c3ccccc3CCc3ccccc32)CC1`, for which the IC50 is 1.14 µM.
As for `O=C(Nc1ccccn1)N1CCN(C2c3ccc(Cl)cc3CCc3cccnc32)CC1` (centres undefined), the IC50 came out at 0.95 µM.
Regarding `O=C(Nc1cccnc1)N1CCN(C2c3ccc(Cl)cc3CCc3cccnc32)CC1` (centres undefined), the IC50 amounted to 1.3 µM.

For the origin of these results see ChEMBL document CHEMBL1130261, “Identification of novel farnesyl protein transferase inhibitors using three-dimensional database searching methods” (J Med Chem, 1997).
